From PubChem BioAssay
Inconclusive results are not listed.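 How the source made its calls, unless noted: active means inhibition over a set limit, the all-compound mean plus 3 SD, in both replicate runs; inconclusive means over that limit in just one replicate run; inactive means at or under that limit in both runs.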

How the values were obtained:
[1] = S. cerevisiae growth inhibition in permissive medium (OD615), pilot counter-assay for S. cerevisiae lifespan shortening project, permissive growth control (AID 705;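 active means growth inhibition above 25% in both replicates, a cutoff set 3 SD above the mean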); settings: OD615, 24 h, at 10 µM, hits give high values
How it was run: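 System: S. cerevisiae with engineered DeaD lifespan system. Medium: SC raffinose/galactose permissive medium. Doses: single compound dose of 10 µM, 0.25% DMSO final. Schedule: 24 h exposure, 30 °C. Measured by: OD615 turbidity read. Read-out: growth inhibition.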

[2] = S. cerevisiae growth inhibition in restrictive medium, OD615, pilot screen, restrictive growth control, yeast lifespan reduction project (AID 706;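 active means growth inhibition above a set limit, 3 SD over mean compound inhibition, in both replicates, cut at about 43% in these data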;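 further: modified DeaD lifespan yeast strain shifted to restrictive glucose medium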); settings: OD615, 48 h, at 10 µM, hits give high values
How it was run: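 Assay system – genetically modified Saccharomyces cerevisiae, DeaD replicative lifespan assay strain · Medium – CSMM-D glucose medium · Doses – 10 µM compound, 0.25% DMSO · Times – 4 h pre-incubation, 48 h exposure at 30 °C · Signal – optical density at 615 nm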

[3] = doxorubicin toxicity protection in MRP-1 cells – H69AR cells, CellTiter-Glo, duplicate, MRP-1 activator project, pilot screen (AID 807;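 active means viability increase at or above a cutoff of the median across tested compounds plus 3 SD, cut at about 8.5% in these data, passing the limit was not always enough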;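 further: compound pretreatment 18-22 h then 72 h combined with doxorubicin; 0% = doxorubicin alone and 100% = vehicle without doxorubicin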); settings: H69AR viability with doxorubicin, CellTiter-Glo luminescence; at 10 µM; hits give high values
[4] = viability of HCT116 without oncogenic beta-catenin – human colon tumor cells, pilot screen (AID 823;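 active means cell viability at or below a set limit in both duplicate runs, the limit being the all-compound median minus 4 SD, cut at about 23% in these data, passing the limit was not always enough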;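 further: 0% = wells killed by 20 µM Hyamine and 100% = untreated DMSO cell wells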); settings: HCT116 beta-catenin knockout viability, CellTiter-Glo, 60 h; at 10 µM; hits give low values
[5] = viability of PTEN-null HCT116 cells – cell-based, HCT116 clonal line, CellTiter-Glo, pilot screen (AID 824;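 active means viability at or below 27.92% in each of two runs, the all-compound median minus 4 SD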;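 further: 0% = 20 µM Hyamine control and 100% = vehicle cell control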); settings: HCT116 PTEN-deleted viability, 60 h, at 10 µM, hits give low values
[6] = RAM pathway blockade in budding yeast – dse1pr::URA3 reporter, 5-FOA selection, pilot screen (AID 869);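 further: 0% = DMSO wells with no growth and 100% = 10 µM 1-NA-PP1 with full growth; RAM network block rescues cells from 5-FOA so hits raise OD615 growth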; settings: S. cerevisiae dse1pr::URA3 5-FOA growth, OD615, 2 d; at 10 µM; hits give high values; strain carries analog-sensitive mutant Cbk1 kinase
[7] = RAM signaling pathway blockade in yeast – S. cerevisiae, Pdr1DBD-CYC8 efflux-inhibited sensitized strain, primary screen (AID 1298;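 active means RAM network inhibition above 8.4% in each of two replicates, 3 SD over the compound average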;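 further: 0% = DMSO untreated cells without growth and 100% = 10 µM 1-NA-PP1 full growth; higher means more yeast growth rescued from 5-FOA killing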); settings: S. cerevisiae cbk1-as DSE1-URA3 strain, 5-FOA growth OD615, 2 d; at 50 µM; hits give high values

Cc1ccc(-c2cc(C(F)(F)F)n3ncc(C(=O)NCc4ccco4)c3n2)cc1
inactive: growth inhibition [1] -5.88% | growth inhibition [2] -12.6% | viability increase [3] -5.85% | viability [4] 74% | viability [5] 75.4% | inhibition [6] 2.67% | RAM network inhibition [7] 3.41%

COc1ccccc1-n1c2c(cc(C(=O)N3CCC(C)CC3)c1=O)C(=O)CC(C)(C)C2
inactive: growth inhibition [1] -21.2% | growth inhibition [2] -5.49% | viability increase [3] -0.6% | viability [4] 101% | viability [5] 90.7% | inhibition [6] 0.005% | RAM network inhibition [7] 4.67%

Cn1c(=O)c2cc(S(=O)(=O)NC(C(=O)NCc3cccnc3)c3ccccc3)ccc2n(C)c1=O (stereo not given)
inactive: growth inhibition [1] -17% | growth inhibition [2] -18.3% | viability increase [3] -1.54% | viability [4] 91.2% | viability [5] 94.2% | inhibition [6] 1.32% | RAM network inhibition [7] 1.81%

Fc1cccc(Cl)c1CSc1nnnn1-c1ccc2c(c1)OCO2
inactive: growth inhibition [1] 3.1% | growth inhibition [2] 17.6% | viability increase [3] -5.87% | viability [4] 55.7% | viability [5] 46.4% | inhibition [6] 1.1% | RAM network inhibition [7] 10.2%

Cn1c(SCCSc2nnc(-c3ccccc3)n2C)nnc1-c1ccccc1
inactive: growth inhibition [1] -12.1% | growth inhibition [2] 8.02% | viability increase [3] -0.26% | viability [4] 97.4% | viability [5] 93.8% | inhibition [6] 1.62% | RAM network inhibition [7] 5.17%

O=C(CSc1nc2ccccc2c(=O)[nH]1)N1CCCCC1
inactive: growth inhibition [1] -16.2% | growth inhibition [2] -5.08% | viability increase [3] -2.69% | viability [4] 98.7% | viability [5] 84.7% | inhibition [6] 0.395% | RAM network inhibition [7] -0.51%

COc1ccc(S(=O)(=O)N2CC(C)N(S(=O)(=O)c3ccc(OC)cc3)CC2C)cc1 (stereo not given)
inactive: growth inhibition [1] -4.74% | growth inhibition [2] 0.035% | viability increase [3] -2.77% | viability [4] 93.2% | viability [5] 102% | inhibition [6] 1.73% | RAM network inhibition [7] 5.94%

c1coc(-c2nc(-c3ccco3)c(-c3ccco3)nc2-c2ccco2)c1
inactive: growth inhibition [1] -25.2% | growth inhibition [2] -38.9% | viability increase [3] -2.54% | viability [4] 97.6% | viability [5] 86.5% | inhibition [6] 2.14% | RAM network inhibition [7] 0.57%

CC(=O)Nc1ccc(S(=O)(=O)n2cnc3cc(C)c(C)cc32)cc1
inactive: growth inhibition [1] -7.58% | growth inhibition [2] 1.31% | viability increase [3] -0.2% | viability [4] 99.6% | viability [5] 92.2% | inhibition [6] -0.09% | RAM network inhibition [7] 1.45%

CCOC(=O)Cn1nc(C)c(-c2ccccc2)c1N
inactive: growth inhibition [1] -23.1% | growth inhibition [2] -5.69% | viability increase [3] -1.41% | viability [4] 97.4% | viability [5] 95.2% | inhibition [6] 1.26% | RAM network inhibition [7] 2.61%

CCCN(CCC(=O)Nc1ccccc1F)CC1CC1
inactive: growth inhibition [1] -12.8% | growth inhibition [2] -18.1% | viability increase [3] -1.44% | viability [4] 99.1% | viability [5] 95.3% | inhibition [6] 0.64% | RAM network inhibition [7] -0.31%

Cc1nnc(SCCn2c(N3CCN(c4ccccc4)CC3)nc3c2c(=O)n(C)c(=O)n3C)s1
inactive: growth inhibition [1] -8.87% | growth inhibition [2] -18.3% | viability increase [3] -1.99% | viability [4] 104% | viability [5] 102% | inhibition [6] 1.23% | RAM network inhibition [7] 2.19%

O=C(c1cc(-c2cccc(O)c2)on1)N1CCCCC1
inactive: growth inhibition [1] 0.145% | growth inhibition [2] 10.4% | viability increase [3] 0.08% | viability [4] 101% | viability [5] 103% | inhibition [6] -0.46% | RAM network inhibition [7] 4.74%

COc1ccc(C2C/C(=N\O)C(C)(C)O2)cc1 (stereo not given)
inactive: growth inhibition [1] -16.5% | growth inhibition [2] -4.77% | viability increase [3] -0.83% | viability [4] 97.1% | viability [5] 93.7% | inhibition [6] 1.06% | RAM network inhibition [7] 3.9%

CCN(CC)CC(=O)n1c2c(c3ccccc31)CCCC2
inactive: growth inhibition [1] 4.59% | growth inhibition [2] -2.73% | viability increase [3] -1.1% | viability [4] 94.5% | viability [5] 99.5% | inhibition [6] 0.57% | RAM network inhibition [7] 0.67%

CCOC(=O)c1cc(-c2ccc(C)cc2)n(CC(=O)NCc2ccco2)c1C
inactive: growth inhibition [1] 12.1% | growth inhibition [2] -7.09% | viability increase [3] -5.81% | viability [4] 74.6% | viability [5] 77.5% | inhibition [6] 3.1% | RAM network inhibition [7] 5.82%

O=C1c2ccccc2C(Nc2ccc3c(c2)OCCO3)N1Cc1ccccc1 (stereo not given)
inactive: growth inhibition [1] -4.61% | growth inhibition [2] 8.43% | viability increase [3] -1.12% | viability [4] 88.7% | viability [5] 80.9% | inhibition [6] 0.61% | RAM network inhibition [7] 2.3%

O=C(C1=C(O)C(=O)N(CCN2CCOCC2)C1c1ccncc1)c1ccco1 (stereo not given)
inactive: growth inhibition [1] -15.4% | growth inhibition [2] 2.89% | viability increase [3] -3.57% | viability [4] 98.3% | viability [5] 93.2% | inhibition [6] 2.35% | RAM network inhibition [7] 2.42%

CCOc1ccc(N2CC(C(=O)NCCC3=CCCCC3)CC2=O)cc1 (stereo not given)
inactive: growth inhibition [1] -1.23% | growth inhibition [2] -18.5% | viability increase [3] 0.15% | viability [4] 99.6% | viability [5] 93.8% | inhibition [6] 0.36% | RAM network inhibition [7] 3.96%

CCN1CCN(Cc2ccc(NC(=O)CC3Oc4ccc(C)cc4NC3=O)cc2)CC1 (stereo not given)
inactive: growth inhibition [1] -3.29% | growth inhibition [2] 1.68% | viability increase [3] -0.91% | viability [4] 93% | viability [5] 101% | inhibition [6] 0.29% | RAM network inhibition [7] 2.33%

O=C(Nc1ccc2ccccc2c1)c1cccnc1
inactive: growth inhibition [1] -3.92% | growth inhibition [2] 2.79% | viability increase [3] -3.85% | viability [4] 93.2% | viability [5] 81.5% | inhibition [6] 1.27% | RAM network inhibition [7] 4.91%

CC1(C)Oc2ccc3ccc(=O)oc3c2/C(=C/Nc2ccccn2)C1=O
inactive: growth inhibition [1] -22.4% | growth inhibition [2] -16% | viability increase [3] -1.39% | viability [4] 95% | viability [5] 93.3% | inhibition [6] 4.12% | RAM network inhibition [7] 6.38%

COc1ccc(C2C(C(=O)c3cccs3)=C(O)C(=O)N2c2nnc(C)s2)cc1OC (stereo not given)
inactive: growth inhibition [1] -6.25% | growth inhibition [2] 9.11% | viability increase [3] 1.59% | viability [4] 102% | viability [5] 101% | inhibition [6] 1.33% | RAM network inhibition [7] 2.05%

Cc1nnc(Nc2ccc3c(c2)OCO3)c2ccccc12
inactive: growth inhibition [1] -10.6% | growth inhibition [2] -15.2% | viability increase [3] -3.25% | viability [4] 92% | viability [5] 91.7% | inhibition [6] 0.365% | RAM network inhibition [7] 4.96%

OC(COc1ccccc1Cl)CN1CCN(CC(O)COc2ccccc2Cl)CC1 (stereo not given)
inactive: growth inhibition [1] 3.62% | growth inhibition [2] -11.8% | viability increase [3] -5.92% | viability [4] 73.3% | viability [5] 81.9% | inhibition [6] 0.495% | RAM network inhibition [7] 3.13%

N#Cc1nc(COc2ccc(Br)cc2)oc1N1CCCCCC1
inactive: growth inhibition [1] -13.1% | growth inhibition [2] 3.57% | viability increase [3] 4.39% | viability [4] 62.4% | viability [5] 67.5% | inhibition [6] 2.33% | RAM network inhibition [7] 7.31%

CC(Nc1ncnc2nc[nH]c12)c1ccccc1 (stereo not given)
inactive: growth inhibition [1] -8.48% | growth inhibition [2] 10.5% | viability increase [3] -1.31% | viability [4] 95.3% | viability [5] 88.9% | inhibition [6] 0.985% | RAM network inhibition [7] 4.02%

CN(CC(=O)NCCC1=CCCCC1)S(=O)(=O)c1ccc2c(c1)c(=O)n(C)c(=O)n2C
inactive: growth inhibition [1] -7.74% | growth inhibition [2] -27.4% | viability increase [3] -1.64% | viability [4] 84.4% | viability [5] 76.8% | inhibition [6] 2.88% | RAM network inhibition [7] 4.5%

CC(C)C(NS(=O)(=O)c1ccc2c(c1)oc(=O)n2C)C(=O)N1CCN(c2ccccc2F)CC1 (stereo not given)
inactive: growth inhibition [1] -11% | growth inhibition [2] -9.9% | viability increase [3] -4.04% | viability [4] 86.9% | viability [5] 83.1% | inhibition [6] 1.75% | RAM network inhibition [7] 4.04%

COc1ccc(CNc2ccc3cn[nH]c3c2)c(OC)c1OC
inactive: growth inhibition [1] -1.74% | growth inhibition [2] 1.43% | viability increase [3] -2.25% | viability [4] 74.7% | viability [5] 79.7% | inhibition [6] -0.465% | RAM network inhibition [7] 9.01%

Cc1nccn1-c1ncnc2sc3c(c12)CCCC3
inactive: growth inhibition [1] -7.46% | growth inhibition [2] 0.84% | viability increase [3] -3.49% | viability [4] 95.3% | viability [5] 93.5% | inhibition [6] 1.15% | RAM network inhibition [7] 2.86%

CC(=O)N1CCC(N(CCN2CCOCC2)C(=O)Nc2ccc(Cl)c(Cl)c2)CC1
inactive: growth inhibition [1] -8.97% | growth inhibition [2] -0.8% | viability increase [3] -1.49% | viability [4] 97% | viability [5] 95.6% | inhibition [6] 2.5% | RAM network inhibition [7] 1.45%

Cc1nc2sc(C(c3cccs3)N3CCN(c4ccccc4)CC3)c(O)n2n1 (stereo not given)
inactive: growth inhibition [1] 0.19% | growth inhibition [2] 5.34% | viability increase [3] -0.21% | viability [4] 96.5% | viability [5] 94.8% | inhibition [6] 1.19% | RAM network inhibition [7] 2.14%

O=c1oc2c3c4c(cc2c2c1CCC2)OCCN4CCC3
inactive: growth inhibition [1] -8.18% | growth inhibition [2] -0.795% | viability increase [3] -7.31% | viability [4] 58.3% | viability [5] 67.3% | inhibition [6] 0.055% | RAM network inhibition [7] 5.48%

O=C(COC(=O)c1cc2ccccc2o1)c1ccccc1
inactive: growth inhibition [1] -8.98% | growth inhibition [2] 2% | viability increase [3] -0.26% | viability [4] 96.9% | viability [5] 98.1% | inhibition [6] -0.115% | RAM network inhibition [7] 2.95%
